Data from ChEMBL document CHEMBL1157465, “Design, synthesis, and biological evaluation of novel 3-aryl-4-(1H-indole-3yl)-1,5-dihydro-2H-pyrrole-2-ones as vascular endothelial growth factor receptor (VEGF-R) inhibitors” (J Med Chem, 2008).

Legend:
[1] = target: Vascular endothelial growth factor receptor 2 (Homo sapiens, UniProt P35968); assay: Inhibition of human recombinant VEGFR2
Method in brief: (§1)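 Recombinant human tyrosine kinases (EPHB4, TIE2, VEGF-R2, VEGF-R3), expressed in Sf9 insect cells as GST- or His-fusions, with poly(Glu,Tyr) 4:1 as substrate. Conditions: 1 µM [γ-33P]ATP, pH 7.5 HEPES buffer with Mg/Mn, DTT and vanadate, 30 °C for 80 min, 1% DMSO. Ten concentrations were tested and IC50 came from scintillation counting of incorporated 33P.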

Angiopoietin-1 receptor = Angiopoietin-1 receptor (Homo sapiens, UniProt Q02763); assay: Inhibition of human recombinant TIE2; method in brief: as §1
[2] = target: Vascular endothelial growth factor receptor 3 (Homo sapiens, UniProt P35916); assay: Inhibition of human recombinant VEGFR3; method in brief: as §1
[3] = target: T1, Serine/threonine-protein kinase PLK4 (Homo sapiens, UniProt O00444); assay: Inhibition of human recombinant SAK
T1 sequence (O00444 whole entry): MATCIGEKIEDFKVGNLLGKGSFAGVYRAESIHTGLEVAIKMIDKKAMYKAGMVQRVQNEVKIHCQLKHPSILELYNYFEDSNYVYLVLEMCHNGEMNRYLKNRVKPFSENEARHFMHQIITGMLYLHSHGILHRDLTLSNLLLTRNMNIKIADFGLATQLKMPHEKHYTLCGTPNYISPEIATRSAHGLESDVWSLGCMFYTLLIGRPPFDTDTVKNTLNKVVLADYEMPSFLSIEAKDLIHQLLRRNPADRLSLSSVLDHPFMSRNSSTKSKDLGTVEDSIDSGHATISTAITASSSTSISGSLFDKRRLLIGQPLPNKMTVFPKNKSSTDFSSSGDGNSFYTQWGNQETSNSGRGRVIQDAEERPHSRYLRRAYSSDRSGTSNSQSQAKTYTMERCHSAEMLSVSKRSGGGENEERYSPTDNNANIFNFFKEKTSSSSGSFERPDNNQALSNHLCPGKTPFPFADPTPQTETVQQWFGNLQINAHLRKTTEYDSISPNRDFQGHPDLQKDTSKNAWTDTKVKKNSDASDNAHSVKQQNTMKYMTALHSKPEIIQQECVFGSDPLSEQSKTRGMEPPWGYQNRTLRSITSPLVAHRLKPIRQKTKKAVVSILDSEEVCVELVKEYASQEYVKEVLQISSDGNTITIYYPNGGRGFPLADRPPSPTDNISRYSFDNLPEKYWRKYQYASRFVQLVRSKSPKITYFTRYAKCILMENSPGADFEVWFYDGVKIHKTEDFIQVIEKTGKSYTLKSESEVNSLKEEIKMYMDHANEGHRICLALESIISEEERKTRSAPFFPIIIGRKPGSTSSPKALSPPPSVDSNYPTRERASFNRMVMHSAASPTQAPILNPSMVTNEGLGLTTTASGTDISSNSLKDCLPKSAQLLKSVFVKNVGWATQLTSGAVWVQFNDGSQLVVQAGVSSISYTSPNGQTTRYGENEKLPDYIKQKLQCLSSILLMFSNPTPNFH
Method in brief: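 Human kinase expressed from cDNA in Sf9 cells (baculovirus) as GST- or His-tagged protein, affinity-purified. 10 compound concentrations, 1% DMSO final, 30 °C for 80 min. Stopped with H₃PO₄, 33P incorporation counted, IC50 derived.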

[4] = target: Cyclin-dependent kinase 2 (Homo sapiens, UniProt P24941); assay: Inhibition of human recombinant CDK2/cyclin A
Method in brief: (§2)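 Human kinases expressed in Sf9 cells by baculovirus as GST or His fusions and affinity purified. Radiometric 33PanQinase assay: 60 mM HEPES-NaOH pH 7.5, 3 mM MgCl2, 3 mM MnCl2, 3 µM orthovanadate, 1.2 mM DTT, 1 µM [γ-33P]ATP, 50-400 ng enzyme, 1% DMSO; 30 °C, 80 min. Substrates: B-Raf-VE, MEK1 KM; CDK2/CycA, histone H1; CK2-A1, casein; COT, autophosphorylation. IC50 from 10 concentrations; 33Pi incorporation by scintillation.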

Focal adhesion kinase 1 = Focal adhesion kinase 1 (Homo sapiens, UniProt Q05397); assay: Inhibition of human recombinant FAK
Insulin receptor = Insulin receptor (Homo sapiens, UniProt P06213); assay: Inhibition of human recombinant INS-R
[5] = target: Receptor tyrosine-protein kinase erbB-2 (Homo sapiens, UniProt P04626); assay: Inhibition of human recombinant ERBB2
Method in brief: (§3)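 Human kinases expressed in Sf9 cells via baculovirus as GST or His fusions and affinity purified. 33PanQinase assay in 60 mM HEPES-NaOH pH 7.5, 3 mM MgCl2, 3 mM MnCl2, 3 µM orthovanadate, 1.2 mM DTT, 1 µM [γ-33P]ATP, 1% DMSO; 30 °C, 80 min. Substrates: poly(Glu,Tyr) 4:1 for ERBB2, IGF1-R and SRC; poly(Ala,Glu,Lys,Tyr) 6:2:5:1 for FLT3. IC50 from 10 concentrations by scintillation counting.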

[6] = target: Mitogen-activated protein kinase kinase kinase 8 (Homo sapiens, UniProt P41279); assay: Inhibition of human recombinant COT; method in brief: as §2
Aurora kinase B = Aurora kinase B (Homo sapiens, UniProt Q96GD4); assay: Inhibition of human recombinant Aurora B
Method in brief: (§4)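 Aurora-A or Aurora-B, human cDNA expressed in Sf9 cells as tagged recombinant protein, phosphorylating Tetra(LRRWSLG). Reactions used 60 mM HEPES pH 7.5, Mg2+/Mn2+ (3 mM each), 1.2 mM DTT, vanadate and 1 µM [γ-33P]ATP, ran 80 min at 30 °C and were stopped with 2% H3PO4.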

Homo sapiens = species: Homo sapiens; assay: Antiangiogenic activity in VEGF-induced HLMEC assessed as sprouts per bead at 1.3 uM after 24 hrs by sprouting assay; format: functional
Method in brief: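 HLMEC seeded on cytodex-3 microcarrier beads and embedded in 3D fibrinogen gel with 20 ng/mL VEGF plus compound at a final 1.3 or 2.6 µM (from 1 mM DMSO stock). Gel polymerised with 0.65 U/mL thrombin and overlaid with MCDB131, 5% FCS, 5% human serum and 200 U/mL Trasylol. Negative control: gel without growth factors. After 24 h, fixed in 1% PFA; sprouts per 50 beads counted microscopically. Triplicates per condition, n = 9 experiments.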

[7] = target: Cyclin-dependent kinase 4/cyclin D1 (Homo sapiens, UniProt P11802); assay: Inhibition of human recombinant CDK4/cyclin D1; format: protein-complex assay
Method in brief: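 CDK4/CycD1 (human, baculovirus/Sf9, affinity-purified) with Rb-CTF as substrate. The radiometric FlashPlate assay held 1 µM [γ-33P]ATP in HEPES-NaOH pH 7.5 with 3 mM MgCl2 and 3 mM MnCl2.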

Aurora kinase A = target: T2, Aurora kinase A (Homo sapiens, UniProt O14965); assay: Inhibition of human recombinant Aurora A; method in brief: as §4
T2 sequence (O14965 whole entry): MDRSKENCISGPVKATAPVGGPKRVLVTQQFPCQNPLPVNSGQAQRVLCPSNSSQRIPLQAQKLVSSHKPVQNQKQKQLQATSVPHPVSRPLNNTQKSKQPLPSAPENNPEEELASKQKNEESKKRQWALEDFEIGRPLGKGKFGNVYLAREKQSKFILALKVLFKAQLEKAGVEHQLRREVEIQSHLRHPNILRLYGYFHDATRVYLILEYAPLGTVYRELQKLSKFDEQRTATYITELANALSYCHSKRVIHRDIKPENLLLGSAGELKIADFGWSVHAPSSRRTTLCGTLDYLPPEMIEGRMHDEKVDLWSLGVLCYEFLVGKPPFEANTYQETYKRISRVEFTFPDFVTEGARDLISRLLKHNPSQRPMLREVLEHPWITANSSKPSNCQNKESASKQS

[8] = target: Proto-oncogene tyrosine-protein kinase Src (Homo sapiens, UniProt P12931); assay: Inhibition of human recombinant SRC; method in brief: as §3
[9] = target: T3, Receptor-type tyrosine-protein kinase FLT3 (Homo sapiens, UniProt P36888); assay: Inhibition of human recombinant FLT3; method in brief: as §3
T3 sequence (P36888 whole entry): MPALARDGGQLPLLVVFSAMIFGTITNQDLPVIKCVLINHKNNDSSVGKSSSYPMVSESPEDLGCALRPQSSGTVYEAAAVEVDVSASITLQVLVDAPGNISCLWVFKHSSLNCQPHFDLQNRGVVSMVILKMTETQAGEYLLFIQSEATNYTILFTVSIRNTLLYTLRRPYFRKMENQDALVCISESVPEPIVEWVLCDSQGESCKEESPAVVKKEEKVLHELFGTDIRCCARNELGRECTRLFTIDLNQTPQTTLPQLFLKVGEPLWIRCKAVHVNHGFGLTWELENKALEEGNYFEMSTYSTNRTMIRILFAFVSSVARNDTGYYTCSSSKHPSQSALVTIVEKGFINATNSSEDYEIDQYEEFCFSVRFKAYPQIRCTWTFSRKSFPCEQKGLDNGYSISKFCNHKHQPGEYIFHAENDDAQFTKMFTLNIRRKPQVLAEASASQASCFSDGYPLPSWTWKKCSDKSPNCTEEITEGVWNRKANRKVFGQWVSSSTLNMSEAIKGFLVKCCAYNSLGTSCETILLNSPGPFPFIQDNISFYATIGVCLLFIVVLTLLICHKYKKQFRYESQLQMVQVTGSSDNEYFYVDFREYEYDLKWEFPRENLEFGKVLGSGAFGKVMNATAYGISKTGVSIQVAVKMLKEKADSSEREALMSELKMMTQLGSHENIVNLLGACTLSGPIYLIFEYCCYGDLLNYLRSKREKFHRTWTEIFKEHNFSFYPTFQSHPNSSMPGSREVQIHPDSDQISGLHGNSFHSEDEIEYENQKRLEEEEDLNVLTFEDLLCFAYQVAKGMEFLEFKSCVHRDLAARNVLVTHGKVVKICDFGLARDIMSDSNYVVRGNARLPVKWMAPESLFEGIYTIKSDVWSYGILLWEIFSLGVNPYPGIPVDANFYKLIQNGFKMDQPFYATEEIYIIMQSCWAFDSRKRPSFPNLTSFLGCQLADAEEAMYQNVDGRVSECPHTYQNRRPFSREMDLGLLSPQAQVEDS

Sequence of Angiopoietin-1 receptor (Q02763 whole entry): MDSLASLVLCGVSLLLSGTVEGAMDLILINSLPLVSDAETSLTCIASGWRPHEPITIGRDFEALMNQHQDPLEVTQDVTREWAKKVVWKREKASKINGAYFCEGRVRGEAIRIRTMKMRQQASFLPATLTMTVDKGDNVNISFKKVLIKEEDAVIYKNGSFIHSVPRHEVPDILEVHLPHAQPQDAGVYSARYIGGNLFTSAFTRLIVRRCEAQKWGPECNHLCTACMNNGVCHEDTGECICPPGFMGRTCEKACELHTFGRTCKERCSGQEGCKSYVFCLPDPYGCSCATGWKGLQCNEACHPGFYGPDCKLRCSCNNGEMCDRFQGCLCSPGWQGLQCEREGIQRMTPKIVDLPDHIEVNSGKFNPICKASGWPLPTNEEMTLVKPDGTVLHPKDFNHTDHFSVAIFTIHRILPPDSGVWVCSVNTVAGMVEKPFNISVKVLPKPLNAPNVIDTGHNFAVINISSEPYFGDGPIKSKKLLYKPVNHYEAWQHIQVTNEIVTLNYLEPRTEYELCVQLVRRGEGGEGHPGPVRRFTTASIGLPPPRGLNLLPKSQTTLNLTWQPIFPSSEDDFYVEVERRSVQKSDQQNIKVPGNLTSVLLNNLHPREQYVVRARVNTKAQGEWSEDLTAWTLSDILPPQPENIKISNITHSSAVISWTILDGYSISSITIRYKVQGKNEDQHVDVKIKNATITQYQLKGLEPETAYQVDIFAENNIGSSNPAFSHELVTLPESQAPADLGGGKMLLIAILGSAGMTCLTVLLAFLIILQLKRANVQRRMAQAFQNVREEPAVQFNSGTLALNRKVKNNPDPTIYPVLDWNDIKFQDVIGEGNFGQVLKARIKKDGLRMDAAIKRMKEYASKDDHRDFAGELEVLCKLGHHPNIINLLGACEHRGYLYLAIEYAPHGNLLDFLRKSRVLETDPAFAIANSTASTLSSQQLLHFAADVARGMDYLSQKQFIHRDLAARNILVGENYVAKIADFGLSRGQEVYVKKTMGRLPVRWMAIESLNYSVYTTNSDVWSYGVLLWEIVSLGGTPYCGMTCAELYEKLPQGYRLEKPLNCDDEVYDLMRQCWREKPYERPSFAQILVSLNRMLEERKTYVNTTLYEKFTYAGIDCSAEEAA
Sequence of Vascular endothelial growth factor receptor 2 (P35968 whole entry, the tested form may be a part): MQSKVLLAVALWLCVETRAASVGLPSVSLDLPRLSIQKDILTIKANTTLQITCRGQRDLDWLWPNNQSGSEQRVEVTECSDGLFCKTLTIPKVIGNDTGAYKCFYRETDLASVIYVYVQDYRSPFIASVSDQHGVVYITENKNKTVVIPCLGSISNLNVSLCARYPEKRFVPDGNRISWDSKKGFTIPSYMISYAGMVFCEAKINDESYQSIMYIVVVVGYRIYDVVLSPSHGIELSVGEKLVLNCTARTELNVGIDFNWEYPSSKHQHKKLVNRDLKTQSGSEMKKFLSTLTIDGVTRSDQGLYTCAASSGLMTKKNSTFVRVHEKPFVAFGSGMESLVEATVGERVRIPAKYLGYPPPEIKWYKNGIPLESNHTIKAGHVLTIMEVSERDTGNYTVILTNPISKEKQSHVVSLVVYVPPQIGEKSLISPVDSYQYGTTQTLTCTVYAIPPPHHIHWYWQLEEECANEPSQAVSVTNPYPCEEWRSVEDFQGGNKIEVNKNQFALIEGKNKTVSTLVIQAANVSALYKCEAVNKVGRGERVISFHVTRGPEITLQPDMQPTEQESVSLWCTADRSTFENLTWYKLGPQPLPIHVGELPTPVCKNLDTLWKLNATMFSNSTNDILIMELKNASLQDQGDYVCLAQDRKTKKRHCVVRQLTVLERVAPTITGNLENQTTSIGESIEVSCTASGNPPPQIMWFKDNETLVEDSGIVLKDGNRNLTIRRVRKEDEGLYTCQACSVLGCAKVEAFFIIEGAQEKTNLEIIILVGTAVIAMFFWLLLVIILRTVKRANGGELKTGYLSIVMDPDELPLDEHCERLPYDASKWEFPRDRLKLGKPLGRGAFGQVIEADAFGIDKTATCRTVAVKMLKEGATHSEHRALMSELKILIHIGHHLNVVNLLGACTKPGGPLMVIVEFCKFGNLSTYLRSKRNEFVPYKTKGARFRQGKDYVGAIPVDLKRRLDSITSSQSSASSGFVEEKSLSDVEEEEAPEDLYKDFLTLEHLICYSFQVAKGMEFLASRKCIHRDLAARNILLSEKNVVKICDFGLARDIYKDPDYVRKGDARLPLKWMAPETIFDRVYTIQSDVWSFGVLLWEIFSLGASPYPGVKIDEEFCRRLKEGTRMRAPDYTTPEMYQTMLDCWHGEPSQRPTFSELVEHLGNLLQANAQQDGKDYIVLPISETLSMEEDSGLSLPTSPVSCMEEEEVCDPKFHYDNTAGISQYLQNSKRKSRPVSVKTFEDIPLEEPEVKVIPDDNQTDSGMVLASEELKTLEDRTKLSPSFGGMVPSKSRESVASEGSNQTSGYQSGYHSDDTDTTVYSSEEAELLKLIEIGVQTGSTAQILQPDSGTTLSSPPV
Sequence of Focal adhesion kinase 1 (Q05397 whole entry): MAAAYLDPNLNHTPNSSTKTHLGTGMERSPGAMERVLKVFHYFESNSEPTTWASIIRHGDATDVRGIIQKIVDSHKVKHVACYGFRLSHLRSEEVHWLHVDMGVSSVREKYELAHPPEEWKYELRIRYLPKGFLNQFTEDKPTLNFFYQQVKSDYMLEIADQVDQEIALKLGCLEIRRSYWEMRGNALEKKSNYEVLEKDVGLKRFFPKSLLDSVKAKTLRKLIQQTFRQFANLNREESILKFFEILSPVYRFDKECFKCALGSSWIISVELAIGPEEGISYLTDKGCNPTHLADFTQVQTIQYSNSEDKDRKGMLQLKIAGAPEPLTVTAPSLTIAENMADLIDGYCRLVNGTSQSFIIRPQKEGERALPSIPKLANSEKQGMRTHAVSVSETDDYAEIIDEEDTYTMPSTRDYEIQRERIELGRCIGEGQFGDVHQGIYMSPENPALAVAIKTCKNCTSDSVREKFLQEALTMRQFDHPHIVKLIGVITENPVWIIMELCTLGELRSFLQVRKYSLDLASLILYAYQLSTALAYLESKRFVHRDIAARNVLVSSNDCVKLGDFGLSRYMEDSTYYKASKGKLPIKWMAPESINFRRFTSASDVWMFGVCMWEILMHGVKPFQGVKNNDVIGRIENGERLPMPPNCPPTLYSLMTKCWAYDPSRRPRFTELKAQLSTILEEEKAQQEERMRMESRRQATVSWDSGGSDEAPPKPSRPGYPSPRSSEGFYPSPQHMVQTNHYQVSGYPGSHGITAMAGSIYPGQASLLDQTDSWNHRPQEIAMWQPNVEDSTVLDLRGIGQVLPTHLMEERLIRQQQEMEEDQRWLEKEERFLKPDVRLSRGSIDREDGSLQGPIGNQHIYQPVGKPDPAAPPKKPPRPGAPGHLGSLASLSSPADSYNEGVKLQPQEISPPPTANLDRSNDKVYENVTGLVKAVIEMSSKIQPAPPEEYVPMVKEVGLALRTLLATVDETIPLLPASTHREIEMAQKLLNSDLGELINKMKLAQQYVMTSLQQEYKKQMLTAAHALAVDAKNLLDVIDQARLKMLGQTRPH
Sequence of Vascular endothelial growth factor receptor 3 (P35916 whole entry): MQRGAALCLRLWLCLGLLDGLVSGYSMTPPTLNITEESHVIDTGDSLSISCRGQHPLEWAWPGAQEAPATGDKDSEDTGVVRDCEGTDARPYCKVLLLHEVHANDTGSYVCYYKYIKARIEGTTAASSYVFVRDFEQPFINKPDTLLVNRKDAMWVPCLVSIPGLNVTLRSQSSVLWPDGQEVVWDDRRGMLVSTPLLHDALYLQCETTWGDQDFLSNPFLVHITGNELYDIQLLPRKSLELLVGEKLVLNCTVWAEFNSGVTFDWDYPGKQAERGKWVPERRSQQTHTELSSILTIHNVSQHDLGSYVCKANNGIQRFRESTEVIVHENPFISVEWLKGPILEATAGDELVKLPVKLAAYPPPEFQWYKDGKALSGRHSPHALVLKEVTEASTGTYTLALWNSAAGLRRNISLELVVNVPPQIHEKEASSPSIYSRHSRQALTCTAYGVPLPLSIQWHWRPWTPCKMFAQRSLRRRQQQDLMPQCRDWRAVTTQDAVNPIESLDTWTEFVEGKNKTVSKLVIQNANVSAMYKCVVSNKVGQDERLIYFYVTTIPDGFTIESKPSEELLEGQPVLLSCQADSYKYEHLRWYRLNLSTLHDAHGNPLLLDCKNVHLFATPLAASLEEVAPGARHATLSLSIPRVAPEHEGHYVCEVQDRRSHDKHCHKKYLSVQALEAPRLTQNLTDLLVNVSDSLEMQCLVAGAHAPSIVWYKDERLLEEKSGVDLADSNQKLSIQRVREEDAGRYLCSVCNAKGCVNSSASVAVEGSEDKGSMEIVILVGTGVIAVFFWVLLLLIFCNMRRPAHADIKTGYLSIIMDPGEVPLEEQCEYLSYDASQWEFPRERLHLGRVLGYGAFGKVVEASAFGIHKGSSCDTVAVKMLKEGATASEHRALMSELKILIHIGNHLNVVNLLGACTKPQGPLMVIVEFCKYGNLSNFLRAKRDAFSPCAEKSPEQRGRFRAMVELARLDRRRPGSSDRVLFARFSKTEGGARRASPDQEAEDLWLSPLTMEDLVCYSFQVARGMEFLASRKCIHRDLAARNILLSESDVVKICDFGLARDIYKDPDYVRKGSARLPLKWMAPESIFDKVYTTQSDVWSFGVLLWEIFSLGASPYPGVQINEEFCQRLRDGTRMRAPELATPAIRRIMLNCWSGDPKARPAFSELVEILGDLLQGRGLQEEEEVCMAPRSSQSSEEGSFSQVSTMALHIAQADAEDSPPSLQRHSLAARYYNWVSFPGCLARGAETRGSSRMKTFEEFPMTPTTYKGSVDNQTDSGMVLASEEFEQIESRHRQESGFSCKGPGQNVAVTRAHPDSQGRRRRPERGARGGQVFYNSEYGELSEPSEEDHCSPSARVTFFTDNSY

Which results are given for `COc1cc(C2=C(c3cn(CC4COC(C)(C)O4)c4ccccc34)CNC2=O)cc(OC)c1OC` (stereo not given)?
IC50 [1]: 8 µM; IC50 (Angiopoietin-1 receptor): 31 µM; IC50 [2]: 3.2 µM; IC50 [3]: 23 µM

With `COc1cc(C2=C(c3cn(COc4ccccc4)c4ccccc34)CNC2=O)cc(OC)c1OC` as the molecule, how does the IC50 [4] read?
Its IC50 is 20 µM.

And the IC50 [1]?
The IC50 was 1.5 µM.

And the IC50 (Angiopoietin-1 receptor)?
The IC50 was 1.7 µM.

What about the IC50 (Focal adhesion kinase 1) of the same molecule?
The IC50 was 43 µM.

What about the IC50 (Insulin receptor) of the same molecule?
The IC50 was 44 µM.

And the IC50 [5]?
Its IC50 is 37 µM.

What about the IC50 [6] of the same molecule?
The IC50 was 40 µM.

What about the IC50 [2] of the same molecule?
The IC50 was 2.5 µM.

And the IC50 (Aurora kinase B)?
Its IC50 is 20 µM.

And the IC50 [3]?
The IC50 was 9 µM.

What about the inhibition (Homo sapiens) of the same molecule?
Its inhibition is 41%.

And the IC50 [7]?
Its IC50 is 44 µM.

What about the IC50 (Aurora kinase A) of the same molecule?
The IC50 was 6.5 µM.

What does the source list for `COc1cc(C2=C(c3cn(COC(C)C)c4ccccc34)CNC2=O)cc(OC)c1OC`?
IC50 [1]: 5.2 µM; IC50 (Angiopoietin-1 receptor): 11 µM; IC50 (Focal adhesion kinase 1): 27 µM; IC50 [8]: 29 µM; IC50 [2]: 5.3 µM; IC50 [3]: 44 µM; IC50 (Aurora kinase A): 33 µM

How did the IC50 [1] turn out when `COCn1cc(C2=C(c3cc(OC)c(OC)c(OC)c3)C(=O)NC2)c2ccccc21` was run?
The IC50 was 2.3 µM.

What about the IC50 (Angiopoietin-1 receptor) of the same molecule?
The IC50 was 25 µM.

What about the IC50 (Focal adhesion kinase 1) of the same molecule?
The IC50 was 35 µM.

What about the IC50 [9] of the same molecule?
The IC50 was 25 µM.

What about the IC50 [2] of the same molecule?
Its IC50 is 3.2 µM.

And the inhibition (Homo sapiens)?
The inhibition was 42%.
